# Compounds with a hit are over-represented: about 2% of the library has one in this group of screens.
# NR2E3 ag-1: activates human photoreceptor nuclear receptor NR2E3. inhibition of corepressor binding, % at 4.78 µM. GST-NR2E3/biotin-RetCOR TR-FRET, 1536-well. 0.12% of 320,000 active;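 active = percent inhibition above the cutoff of mean plus 3 SD of all tested compounds, set per screening campaign, cut at about 20% in these data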;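 note: 0% = DMSO wells and 100% = biotin wells as full block of FRET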
# Target sequence (Q9Y5X4 whole entry, looked up): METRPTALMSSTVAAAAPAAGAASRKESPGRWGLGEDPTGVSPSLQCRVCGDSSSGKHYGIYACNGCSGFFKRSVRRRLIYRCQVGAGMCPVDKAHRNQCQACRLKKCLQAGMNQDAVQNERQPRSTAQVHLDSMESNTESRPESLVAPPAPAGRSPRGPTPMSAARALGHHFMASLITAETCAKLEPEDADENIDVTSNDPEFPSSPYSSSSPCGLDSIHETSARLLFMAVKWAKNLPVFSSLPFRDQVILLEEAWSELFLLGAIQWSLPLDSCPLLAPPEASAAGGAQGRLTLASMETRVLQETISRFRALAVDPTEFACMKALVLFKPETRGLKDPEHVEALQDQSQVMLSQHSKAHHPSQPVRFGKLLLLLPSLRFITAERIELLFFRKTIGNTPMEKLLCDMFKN
#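 Material: NR2E3–RetCOR corepressor complex | Quantity: 1.35 nM GST-tagged NR2E3 final | Schedule: 5 h at 4 °C | Replication: Singlicate compound wells | Reagent: RetCOR corepressor, biotinylated, 7 nM | Controls: Biotin wells as high control, 0.6% DMSO wells as low control | Signal: TR-FRET, Eu(K)-anti-GST donor, streptavidin-D2 acceptor, ex 340, em 617/671 nm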
# Myeloid diff 2: promotes myeloid progenitor differentiation; ER-HoxA9 myeloid progenitors, lysozyme-GFP differentiation, flow cytometry; calls only at 10 µM; 1% of 360,000 active; AID 624256;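 active = normalized GFP-positive differentiation at or above the plate's own cutoff, the solvent-only control mean plus 3 SD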;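 note: cells exposed to compound for four days before flow analysis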
# T cell HTS: T cell immune modulation candidate; 0.068% of 330,000 active; response (vesicle binding), % at 7 µM; 2C CD8+ T cell-vesicle binding, flow cytometry; stronger effect = lower value;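 active = response, share of CD8 T cells binding vesicles, and their 90th percentile fluorescence all below set limits, cut at about 80% in these data, passing the limit was not always enough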;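 note: values below 100% mean blocked vesicle binding to the CD8+ T cells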
#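 Also added: QL9-peptide-loaded Drosophila micro-vesicles bearing Ld, ICAM-1 and B7-1; Test system: purified 2C TCR transgenic mouse naive CD8+ T cells; Measured by: cytometric PE anti-B7-1 and Alexa647 anti-CD8 signals after 1% paraformaldehyde fixation; Timing: binding step 1.5 h, 37 °C, antibody labelling 20 min, ice.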
# NR2E3 ag-2: agonists of human NR2E3 nuclear receptor. Q9Y5X4. CHO-S Gal4-NCOR/VP16-NR2E3 two-hybrid, luciferase. inhibition of corepressor binding, % at 3.98 µM. 0.35% of 360,000 active. AID 602229;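 active = inhibition above the mean of all tested compounds plus 3 SD, cut at about 70% in these data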;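 note: 0% = DMSO with NR2E3 transfected cells and 100% = cells lacking NR2E3 construct; higher means lower luciferase signal from less NR2E3 corepressor binding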
# FXN GAA850 act: increases GAA850 frataxin promoter reporter activity | HEK293 lucGAA850 FXN promoter luciferase reporter, 24 h; percent of 10 µM SAHA response | activation, % at 6 µM | 0.56% of 360,000 active;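 active = activation above the average of all compounds screened plus 3 SD, cutoff fixed separately per campaign, cut at about 7.5% in these data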;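 note: 0% = DMSO wells and 100% = 10 µM SAHA wells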
# NR2E3 ag conf: confirmation of human NR2E3 agonists; shares compounds with NR2E3 ag-2; inhibition, % at 3.98 µM; CHO-S mammalian two-hybrid NR2E3-NCOR, luciferase luminescence; 51% of 2,300 active;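 active = average inhibition above a cutoff equal to the mean inhibition of all tested compounds plus one SD, cut at about 70% in these data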;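 note: 0% = DMSO in NR2E3 cells and 100% = DMSO in cells lacking NR2E3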
# VP16 counter: reduces GAL4-VP16 reporter signal in NR2E3 counterscreen. AID 624379. 29% of 2,300 active. CHO-S GAL4-VP16 luciferase reporter, luminescence. inhibition, % at 3.98 µM. shares compounds with NR2E3 ag-2;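 active = mean inhibition above a cutoff equal to the average over all tested compounds plus one standard deviation, cut at about 70% in these data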;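 note: luciferase from a UAS reporter driven by GAL4-VP16 transactivation; 0% = DMSO with VP16-transfected cells and 100% = DMSO with cells lacking VP16; higher means less reporter light so more repression of VP16 activity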
# An asterisk follows results filed as active; i = inactive; ? = inconclusive; nt = not tested or not shown; + = active, no number.
SMILES,NR2E3 ag-1,Myeloid diff 2,T cell HTS,NR2E3 ag-2,FXN GAA850 act,NR2E3 ag conf,VP16 counter
CC(=C\c1ccccc1)/C=C1/SC(=O)N(CCCC(=O)Nc2ccc(C(=O)O)cc2)C1=O,2,nt,140,73*,-10,10,76*
Cc1ccc(NNC(=O)C(=O)N2CCCCC2)cc1,2,i,184,57,5,37,24
CCN(CC)S(=O)(=O)c1ccc(NC(=O)Nc2cccc(C(F)(F)F)c2)cc1,2,i,346,70,-2,75*,42
O=C(NCc1cccnc1)OC1CC2CC1[C@H]1CCCCN1C2=O (some centres not stated),nt,i,nt,5,nt,nt,nt
COc1ccc(N2CCN(C(=O)COC(=O)Cc3cccc(OC)c3)CC2)cc1,0,i,398,-24,1,nt,nt
CC(C)CC(N)c1csc(NC(=O)Nc2ccccc2Cc2ccccc2)n1 (configuration not stated),nt,i,nt,6,-1,nt,nt
Cc1ccc(C(=O)Nc2ncc(Cc3ccc(F)cc3)s2)o1,0,i,182,0,0,nt,nt
Cc1cc(/C=N/n2cnnc2)c(C)n1-c1ccc(OCc2ccc(F)cc2)cc1,1,+,505,48,-5,96*,85*
CCCCCCCCCCOC(=O)Cn1c(COc2ccccc2OC)[n+](C)c2ccccc21,0,i,113,48,-2,95*,69
O=C(CCC1CCCN(C(=O)CCCc2ccccc2)C1)N1CCN(c2ccccn2)CC1 (configuration not stated),4,i,336,-33,1,nt,nt
Cc1ccc([C@H]2C(C(=O)O)=CC[C@@H](c3ccc(C(C)C)cc3)N2S(=O)(=O)c2ccc(C)cc2)cc1,nt,i,967,92*,-1,51,36
O=C1OC[C@H](Cc2ccc3c(c2)OCO3)/C1=C\c1ccc2c(c1)OCO2,0,i,289,52,-2,36,40
COc1ccc(/C=C2\SC(=O)N(CCCC(=O)Nc3cc(Cl)ccc3C(=O)O)C2=O)cc1,nt,i,396,88*,-15,80*,87*
CN(C(=O)CN1CCCCCC1)c1c(N)n(Cc2ccccc2)c(=O)[nH]c1=O,1,i,264,-50,1,nt,nt
Cc1nc(NCCc2ccc(S(N)(=O)=O)cc2)c2c(C)c(C)sc2n1,-3,i,288,66,-1,73*,65
O=C(NCc1ccccc1)c1cc(C2COCCN2C(=O)CCc2ccccc2)on1 (configuration not stated),nt,i,nt,1,-2,nt,nt
Nc1nonc1C(=O)NCCNCc1cc(Br)ccc1OCc1ccccc1F,3,i,833,51,-3,60,50
Cc1ccc(NS(=O)(=O)c2ccc3c(c2)n(C)c(=O)n3C)cc1,-4,i,178,-3,0,nt,nt
COc1ccccc1[C@]1(C)ON(c2ccccc2C(F)(F)F)C1=O,-1,i,484,-24,-3,nt,nt
Cc1cc(C(C)C)n2c(nc3ccccc32)c1C#N,3,nt,169,nt,nt,nt,nt
COc1ccc(C(=O)C(=O)N2CCC(Cc3ccccc3)CC2)cc1OC,nt,i,nt,nt,nt,nt,nt
Nc1nc(-c2ccco2)c(-c2ccco2)s1,0,i,547,-26,3,nt,nt
O=C(c1cc(COc2cccc3cnccc23)on1)N1CCC(c2ccccc2Cl)C1 (configuration not stated),-1,i,328,95*,1,78*,68
BrC(=C\c1ccccc1)/C=N/n1cnnc1,nt,?,nt,52,-1,27,28
O=C(Nc1ccc(Br)cc1)c1ccc(F)c(S(=O)(=O)NCc2cccs2)c1,1,i,226,83*,-6,97*,82*
SMILES,NR2E3 ag-1,Myeloid diff 2,T cell HTS,NR2E3 ag-2,FXN GAA850 act,NR2E3 ag conf,VP16 counter
CC1(C(=O)NS(=O)(=O)C2CC2)CCCN(C(=O)Cc2ccc(F)cc2)C1 (configuration not stated),nt,i,nt,-3,0,nt,nt
Cc1ccc(-c2csc(N3CCC(NS(=O)(=O)c4ccc5c(c4)OCCO5)CC3)n2)cc1,0,i,217,89*,0,99*,89*
O=C(NCC(=O)N1CCN(C(c2ccccc2)c2ccccc2)CC1)c1ccccc1Br,nt,i,nt,16,-2,nt,nt
O=C(NNC(=S)Nc1ccccc1)NNC(=S)Nc1ccccc1,-4,i,292,-5,1,nt,nt
Cc1ccc([C@H]2C(C(=O)O)=CC[C@@H](c3cccc(Cl)c3)N2S(=O)(=O)c2ccc(C)cc2)cc1,nt,i,nt,-9,0,nt,nt
O=C1CCCN1c1ccc(S(=O)(=O)NCCOc2ccccc2)cc1,-2,i,160,57,-2,0,22
COc1ccc(C(=O)C2CCCN(S(=O)(=O)c3ccc(C(C)=O)cc3)C2)c(C)c1 (configuration not stated),-2,i,163,83*,0,67,63
CN1CCN(C(=O)c2cc(Cl)ccc2NC(=O)c2ccc(Cl)cc2Cl)CC1,-1,i,225,-19,0,nt,nt
CO[C@H](C(=O)N(C)C[C@@H]1OCc2ccccc2-c2c(n(C)c3ccccc23)C(=O)N([C@H](C)CO)C[C@@H]1C)c1ccccc1,nt,i,nt,8,3,nt,nt
O=C(Nc1nccs1)c1ccc(S(=O)(=O)NCC2CCCCC2)cc1,0,i,399,58,-4,59,65
Nc1nc2c(ncn2C2C[C@H](O)[C@@H](CO)O2)c(=O)[nH]1 (some centres not stated),4,i,293,2,0,nt,nt
Cn1c(SCC(=O)NC2CCCc3ccccc32)nnc1C1CC1 (configuration not stated),nt,i,nt,-16,1,nt,nt
O=C(c1cc(COc2cccc(C(F)(F)F)c2)on1)N1CCC(Oc2cccnc2)CC1,-2,i,250,78*,1,92*,75*
CC(C)c1ccc(CNc2nc(NCC3CC3)nc3ccsc23)cc1,nt,i,nt,64,-1,48,45
Cc1cccnc1NC(=S)Nc1ccc(Br)cc1Cl,2,i,163,-92,3,nt,nt
Cc1ccc(/C=C2\SC(=S)N(CCCC(=O)NNC(=O)c3ccccc3O)C2=O)cc1,0,i,750,69,-17,67,73*
COc1ccc(CNc2ncnc3sccc23)cc1,4,i,184,94*,-4,82*,63
Cc1cc(N2C(=O)C(O)=C(C(=O)c3cc4ccccc4o3)C2c2ccc(OC(C)C)cc2)no1 (configuration not stated),11,i,334,-55,2,nt,nt
CC1C(=O)N(Cc2cn(CCC3OCCCO3)nn2)CCS(=O)(=O)N1Cc1ccc(-c2ccc(Cl)c(Cl)c2)cc1 (configuration not stated),nt,i,nt,68,-3,93*,77*
CC(=NNC(=S)N1CCN(c2ccccn2)CC1)c1nccs1,nt,?,nt,90*,-14,42,46
Cc1nc(SCC(=O)N2c3ccccc3NC(=O)CC2C)c2c(C)c(C)sc2n1 (configuration not stated),nt,i,nt,-28,1,nt,nt
